Only some compounds are listed: those with a hit (about 2.9% of all), similar ones and a draw of the others.
5-HT1A blocker = blocks the human serotonin 5-HT1a receptor. inhibition, % at 10 µM. CHO 5-HT1a Ga15 NFAT-bla reporter, antagonist mode. 62,000 compounds, 0.68% hits. P08908;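 active means inhibition above the mean of all tested compounds plus 3 SD, cut at about 43% in these data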;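 further: receptor stimulated by 5-CT agonist at 100 nM near EC80; beta-lactamase reporter measured by ratiometric fluorescence of a cleavable substrate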
5HT1E ag = agonists of human 5-HT1E serotonin receptor; P28566; CHO 5-HT1E Ga15 NFAT-bla reporter, FRET; 0% DMSO wells, 100% control agonist wells; activation, % at 6 µM; 65,000 compounds, 0.69% hits;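 active means activation above a set limit, the screen-wide mean activation plus 3 SD, cut at about 8.5% in these data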
Target sequence (P28566 whole entry, looked up): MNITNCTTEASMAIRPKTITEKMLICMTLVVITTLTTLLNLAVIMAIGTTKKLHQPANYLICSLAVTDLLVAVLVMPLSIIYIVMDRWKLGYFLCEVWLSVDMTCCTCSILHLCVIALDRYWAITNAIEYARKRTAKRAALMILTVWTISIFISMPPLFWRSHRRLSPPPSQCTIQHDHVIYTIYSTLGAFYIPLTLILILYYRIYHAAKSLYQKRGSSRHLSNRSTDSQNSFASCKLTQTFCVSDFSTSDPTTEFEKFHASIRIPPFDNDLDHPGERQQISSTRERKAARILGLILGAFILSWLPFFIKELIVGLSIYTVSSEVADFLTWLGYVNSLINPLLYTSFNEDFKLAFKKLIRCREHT
5HT1a ag = agonists of human 5-HT1a serotonin receptor; CHO 5-HT1a Ga15 NFAT-bla reporter, FRET ratio; 0% basal, 100% maximal reference agonist; activation, % at 10 µM; 65,000 compounds, 0.56% hits; AID 567;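 active means activation above the screen-wide mean activation plus 3 SD, cut at about 19% in these data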
HTR1E antagonist = 5-HT1E (human) receptor antagonism | P28566 | CHO 5-HT1E Ga15 NFAT-bla reporter, FRET, antagonist | inhibition, % at 6 µM | 65,000 compounds, 0.99% hits | AID 571;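 active means inhibition above a set limit, the mean inhibition across every tested compound plus 3 SD, cut at about 29% in these data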;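 further: signal is the 460 over 535 nm emission ratio of beta-lactamase substrate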
S1P1 ag-PAM = S1P1 (human) agonism or agonism potentiation. 56,000 compounds, 0.57% hits. P21453. activation, % at 9.5 µM. S1P1 CRE-bla cells, forskolin, beta-lactamase FRET, potentiator mode; S1P1 agonist co-added at EC20, 2 nM; 100% = saturating reference agonist, 0% = basal;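 active means activation above a cutoff set at the mean activation of all tested compounds plus 3 SD, cut at about 54% in these data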;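 further: forskolin at 4 µM as EC80 and the EC20 agonist is SEW2871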
S1P3 agonist = S1P3 (human) receptor agonism; Q99500; S1P3 NFAT-BLA reporter cells, FRET ratio; relative to 1 µM S1P, basal subtracted; activation, % at 4.5 µM; 60,000 compounds, 0.1% hits; AID 373;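 active means activation above the screen-wide mean plus 3 SD, cut at about 4.5% in these data, passing the limit was not always enough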
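Assay system: stable CHO line with human S1P3, Gα16, NFAT-BLA reporter; Detection: FRET β-lactamase substrate fluorescence, excitation 405 nm, 460/535 nm emission ratio, background-subtracted; Read-out: percent activation versus median 1 µM S1P response, basal-subtracted, per plate; Incubation: cells plated overnight, compound 4 h 37 °C, substrate 2 h RT.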
Each line names hits and unclear results; the compound was inactive in the other large screens.

O=C(O)Cn1cc(C(=O)c2ccccc2)c2ccccc21	none
Nc1c(C(=O)NCCc2ccccc2)c2nc3ccccc3nc2n1CCN1CCOCC1	S1P3 agonist 7.7
COc1ccc(C(=O)C(C)(C)NO)cc1	5HT1E ag 8.8
CCN1CCN(Cc2ccc(C)cc2C)CC1	none
CC1SC2(CN3CCC2CC3)NC1=O (stereo not drawn)	none
Cc1ccc(CN2CCN(C)CC2)c(C)c1	5HT1E ag 9.8
c1ccc2c3c([nH]c2c1)CNCC3	none (no result: 5-HT1A blocker)
CCCCOCCCn1c(N)c(C(=O)OC(C)COC)c2nc3ccccc3nc21 (stereo not drawn)	5HT1E ag 10 (no result: 5-HT1A blocker)
CCCNc1oc(-c2cccc3ccccc23)nc1C#N	5HT1a ag 58
Cc1ccc(S(=O)(=O)NC(CC(=O)N2CCC3(CC2)OCCO3)c2ccco2)cc1 (stereo not drawn)	none
CCOc1cccc(C2NCc3ccccc3-n3cccc32)c1O (stereo not drawn)	5HT1E ag 15
Cn1ncnc2c(=O)n(C)c(=O)nc1-2	5-HT1A blocker 85, HTR1E antagonist 101, S1P1 ag-PAM 130
CC(=O)c1c(C)[nH]c(C(=O)N2CCC3(CC2)OCCO3)c1C	none
NCCc1c[nH]c2ccc(F)cc12	5HT1E ag 82, 5HT1a ag 43
O=S(=O)(c1ccccc1)N1CN2CCN(C2)C1	none
CC(C)N1CC=C(c2c[nH]c3ccccc23)CC1	5HT1E ag 46, 5HT1a ag 23
CN(CC1COc2ccccc2O1)c1nc(-c2cccnc2)nc2ccccc12 (stereo not drawn)	none
Cc1cc(OC(=O)c2ccco2)c2c3c(c(=O)oc2c1)CCC3	HTR1E antagonist 32
CC(=NCCCN1CCOCC1)c1c(O)[nH]c(=O)[nH]c1=O	none
CCC(C)NC(=O)c1c(N)n(CC2CCCO2)c2nc3ccccc3nc12 (stereo not drawn)	5HT1a ag 26
CC(C)CCNC(=O)c1c(N)n(CC2CCCO2)c2nc3ccccc3nc12 (stereo not drawn)	5HT1E ag 9.7, 5HT1a ag 35 (no result: S1P1 ag-PAM, S1P3 agonist)
C=CCOC(=O)COc1cc(C)cc2oc(=O)c3c(c12)CCC3	none
CCCCCCn1c(=O)c(C(=O)Nc2c(C)n(C)n(-c3ccccc3)c2=O)c(O)c2ccccc21	5HT1a ag 84
Cn1c(O)c(C=NCCOc2ccc(Cl)cc2)c(=O)n(C)c1=O	HTR1E antagonist 30
COc1ccc(CCNC(=O)c2c(N)n(CCN3CCOCC3)c3nc4ccccc4nc23)cc1	none
CCCCCn1c(=O)c(C(=O)Nc2ccncc2)c(O)c2ccccc21	none
CCc1cc2c(s1)NC(=O)CN=C2c1cccs1	none
CCC(C)NC(=O)c1c(N)n(Cc2ccc3c(c2)OCO3)c2nc3ccccc3nc12 (stereo not drawn)	5HT1E ag 30, 5HT1a ag 122, S1P3 agonist 31
CC(=NCCCn1ccnc1)c1c(O)n(C)c(=O)n(C)c1=O	none
CCOc1cc(C2NCc3ccccc3-n3cccc32)ccc1O (stereo not drawn)	none
CNCCc1c[nH]c2ccccc12	5HT1E ag 104, 5HT1a ag 28 (no result: 5-HT1A blocker)
CCCCNC(=O)Nc1ccc(C(O)(C(=O)OCC)C(F)(F)F)cc1 (stereo not drawn)	none (no result: 5-HT1A blocker)
CN(C)CCOC(=O)c1cn(Cc2ccccc2)c2ccccc12	5HT1E ag 59 (no result: 5-HT1A blocker)
Cc1ccccc1-n1c(O)c(C=NCCN2CCOCC2)c(=O)[nH]c1=O	none
Cn1c(O)c(C=NCCN2CCN(C(=O)c3ccccc3)CC2)c(=O)n(C)c1=O	none
C1=C(c2c[nH]c3ccccc23)CCNC1	5HT1E ag 92

High-throughput results as filed in PubChem.
